# From PubChem
# Most compounds without a hit are left out; they make up all but 2.3% or so of the library.
# TRPC6 inhibitor: mouse TRPC6 channel inhibitors, primary screen, cell-based, HEK293, membrane potential dye; ACh-evoked depolarization; active compounds read low; hit rate 1.1% among 310,000; B-score at 10 µM;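 active = B-score under library mean minus 3 SD, initial fluorescence not abnormally high, positive integrated signal ratio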;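 also: B-score derived from integrated fluorescence ratio over the kinetic read; more negative B-score means stronger inhibition of depolarization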
# Target sequence (Q61143 whole entry, looked up): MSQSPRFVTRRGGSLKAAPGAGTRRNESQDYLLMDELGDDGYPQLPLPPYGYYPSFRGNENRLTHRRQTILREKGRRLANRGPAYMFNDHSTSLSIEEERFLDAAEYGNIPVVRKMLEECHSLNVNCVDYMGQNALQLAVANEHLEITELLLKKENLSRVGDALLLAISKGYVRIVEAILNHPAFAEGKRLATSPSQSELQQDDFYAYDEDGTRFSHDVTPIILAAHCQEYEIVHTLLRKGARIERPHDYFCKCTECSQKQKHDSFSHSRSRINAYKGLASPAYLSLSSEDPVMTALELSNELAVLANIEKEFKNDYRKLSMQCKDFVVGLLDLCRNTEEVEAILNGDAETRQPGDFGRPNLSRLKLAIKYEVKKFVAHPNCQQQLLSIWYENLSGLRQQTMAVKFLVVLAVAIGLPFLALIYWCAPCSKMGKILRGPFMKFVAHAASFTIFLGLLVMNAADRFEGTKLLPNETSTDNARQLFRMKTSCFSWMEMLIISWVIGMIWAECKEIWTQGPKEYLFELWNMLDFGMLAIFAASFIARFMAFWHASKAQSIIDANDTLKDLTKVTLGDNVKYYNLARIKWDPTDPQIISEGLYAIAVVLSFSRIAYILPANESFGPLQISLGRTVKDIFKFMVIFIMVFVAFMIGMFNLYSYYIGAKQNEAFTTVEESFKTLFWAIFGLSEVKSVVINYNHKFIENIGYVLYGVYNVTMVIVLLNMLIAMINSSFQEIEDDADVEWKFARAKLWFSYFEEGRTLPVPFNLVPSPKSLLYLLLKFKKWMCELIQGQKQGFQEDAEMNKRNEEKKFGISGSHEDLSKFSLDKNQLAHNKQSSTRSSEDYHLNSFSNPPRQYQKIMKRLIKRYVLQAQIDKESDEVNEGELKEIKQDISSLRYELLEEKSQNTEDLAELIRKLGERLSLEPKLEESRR
# TRPC4 block: inhibitors of mouse TRPC4 channel, primary screen, Fluo4 calcium, HEK293 TRPC4beta/mu-opioid cells. DAMGO-evoked Fluo4 calcium flux; active compounds read low. B-score at 10 µM. hit rate 0.39% among 300,000. AID 2247, 2010;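 active = B-score over 3 SD under the library average, no early fluorescence shift, positive overall ratio signal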
#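 Assay system: HEK293 cells with stable TRPC4beta plus mu-opioid receptor expression; Probe or stimulus: DAMGO in two steps, submaximal then maximal; Dosing: single-point compound dosing; Measured by: Fluo4 calcium-dye fluorescence, kinetic read; Read-out basis: B score from integrated Fluo4 fluorescence ratio.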
# TRPC4 agonist: activators of mouse TRPC4 channel, primary screen, Fluo4 calcium, HEK293 TRPC4beta/mu-opioid cells; Short transient receptor potential channel 4 (Mus musculus), Q9QUQ5; Fluo4 calcium fluorescence; active compounds read high; B-score at 10 µM; hit rate 0.49% among 310,000;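 active = B-score above 5 SD of library B-scores, and initial fluorescence ratio not above library mean plus 5 SD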;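 also: positive B-score marks a calcium rise read as TRPC4 activation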
#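 Assay system – TRPC4beta and mu-opioid receptor HEK293 stable cells · Measured by – Fluo4 fluorescence, kinetic · Schedule – dye loading 45 min room temperature, 110 s kinetic read · Read-out – B-scored integrated calcium fluorescence ratio · Controls – buffer and maximal DAMGO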
# TRPC6 act: mouse TRPC6 channel activators, primary screen, cell-based, HEK293, membrane potential dye; B-score at 10 µM; hit rate 0.13% among 310,000; AID 2550, 2010; Short transient receptor potential channel 6 (Mus musculus), Q61143; HEK293-TRPC6 membrane potential dye fluorescence; active compounds read high;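 active = B-score of the integrated fluorescence ratio above library mean plus 3 SD, and starting fluorescence ratio within library mean plus 5 SD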;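 also: higher score means more depolarization so channel activation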
# TRPC4 potent: positive allosteric modulators of TRPC4, primary screen, cell-based, mouse TRPC4beta, HEK293 mu-opioid, Fluo-4 calcium; Short transient receptor potential channel 4 (Mus musculus), Q9QUQ5; B-score at 10 µM; AID 2227, 2009; hit rate 0.42% among 310,000; DAMGO EC20, Fluo-4 Ca2+ flux; active compounds read high;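 active = B-score of calcium response area above 5 SD of library B-scores, with initial fluorescence ratio within 5 SD of library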;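 also: B-score of integrated fluorescence ratio over time as area under calcium response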
# TRPC4 sel inh 2: second check of whether TRPC6 inhibitors also affect mouse TRPC4; HEK293 TRPC4/MOR, membrane potential dye fluorescence; channel activated by saturating DAMGO dose; shares compounds with TRPC6 inhibitor; inhibition, % at 10 µM; AID 2776; hit rate 42% among 920;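 active = compounds whose fluorescence signal differed from control wells by over 3 SD, either direction, in both duplicate plates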
# TRPC4 spec: mouse TRPC4 modulation by TRPC6 hits, confirmation, selectivity assay for TRPC6 inhibitor project, cell-based, HEK293 TRPC4/mu-opioid, membrane potential dye. AID 2777, 2010. activity change, negative = inhibition, % at 10 µM. hit rate 61% among 920. shares compounds with TRPC6 inhibitor. membrane potential fluorescence;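 active = rise or fall in signal beyond 3 SD of buffer-only wells in both replicate plates, either sign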;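 also: integrated kinetic ratio of fluorescence range over baseline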
# HEK293 MPD ctr 2-1: nonspecific membrane potential effects, parental HEK293, confirmation, counter-screen for TRPC6 inhibitor project, cell-based, second counter screen. shares compounds with TRPC6 inhibitor. parental HEK293 membrane potential dye fluorescence; maximal acetylcholine challenge after compound addition. signal change vs control, % at 10 µM. hit rate 31% among 920. AID 2779, 2010;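 active = membrane potential signal moving either way by over 3 SD of the maximum-effect control, in both duplicate plates, meaning non-specific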
# HEK293 MPD ctr-1: membrane potential modulation in parental HEK293, confirmation, counter-screen for TRPC6 inhibitor project, cell-based. shares compounds with TRPC6 inhibitor. parental HEK293 membrane potential dye fluorescence. membrane potential signal change, % at 10 µM. hit rate 60% among 920;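 active = membrane potential signal shifting up or down by more than 3 SD of buffer-only wells, on both duplicate plates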
# HEK293 MPD ctr-2: parental HEK293 membrane potential modulation, confirmation, counter-screen for TRPC6 modulator project, cell-based | shares compounds with TRPC6 inhibitor | membrane potential dye fluorescence | membrane potential signal change, % at 10 µM | hit rate 51% among 2,400;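 active = membrane potential signal moves up or down beyond 5 SD from buffer-only wells, on both duplicate plates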
# HEK293 MPD ctr 2-2: parental HEK293 nonspecific activity of TRPC6 modulators, second screen; shares compounds with TRPC6 inhibitor; membrane potential dye fluorescence; after compound, maximal acetylcholine stimulation; inhibition, % at 10 µM; hit rate 14% among 2,400; AID 488926;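 active = membrane potential signal drops by more than 5 SD from the mean control signal, in both duplicate plates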;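 also: plate controls were acetylcholine ECmax control wells for no effect and buffer only wells for full effect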
# TRPC4 ctr mod: TRPC4 modulation by TRPC6 hit compounds, confirmation, selectivity assay for TRPC6 modulator project, cell-based, HEK293 TRPC4/mu-opioid, membrane potential dye, mouse; percent change from control (negative = decrease, positive = increase), % at 10 µM; membrane potential fluorescence; shares compounds with TRPC6 inhibitor; hit rate 69% among 2,400;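 active = membrane potential signal moved up or down beyond 5 SD of buffer control wells, in both duplicate plates, actives on both sides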;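 also: plate controls were assay buffer wells for no effect and DAMGO maximal-effect wells for full effect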
# TRPC4 ctr inh 2: second check of whether TRPC6 modulators also affect mouse TRPC4; HEK293 TRPC4/mu-opioid, membrane potential dye fluorescence; stimulated with maximal-effect DAMGO; hit rate 55% among 2,400; inhibition, % at 10 µM; shares compounds with TRPC6 inhibitor; AID 488928;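 active = drop in membrane potential signal beyond 5 SD of the control wells in both duplicate plates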;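 also: TRPC4 counter screen for TRPC6 hits run under conditions tuned for TRPC6 not TRPC4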
# TRPC6 block conf: mouse TRPC6 channel inhibitors, confirmation, HEK293 cells, membrane potential dye, duplicate; shares compounds with TRPC6 inhibitor; ACh-evoked depolarization; inhibition, % at 10 µM; hit rate 43% among 3,300; AID 488960, 2010;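 active = fluorescence ratio falls more than 5 SD below the full-stimulation control mean, in both duplicate runs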;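 also: integrated fluorescence ratio of peak minus minimum over baseline after agonist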
# TRPC6 act conf: mouse TRPC6 channel activators, confirmation, HEK293 cells, membrane potential dye, duplicate; shares compounds with TRPC6 inhibitor; HEK293-TRPC6 membrane potential dye fluorescence, FDSS; activation, % at 10 µM; hit rate 11% among 2,800; AID 488961, 2010;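 active = ratio signal rise beyond 5 SD above unstimulated control wells' mean, seen in both duplicate runs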;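 also: plate controls were buffer EC0 wells for no effect and acetylcholine ECmax response for full effect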
# * = called active by the depositor; i = inactive; nt = no result given; + = active, no number.
SMILES,TRPC6 inhibitor,TRPC4 block,TRPC4 agonist,TRPC6 act,TRPC4 potent,TRPC4 sel inh 2,TRPC4 spec,HEK293 MPD ctr 2-1,HEK293 MPD ctr-1,HEK293 MPD ctr-2,HEK293 MPD ctr 2-2,TRPC4 ctr mod,TRPC4 ctr inh 2,TRPC6 block conf,TRPC6 act conf
COC(=O)c1ccc(CN2CCN(CCC(C)C)C(CCO)C2)cc1 (centres undefined),-5.19*,i,i,i,i,nt,nt,nt,nt,99.0%*,i,10.5%*,i,i,nt
COC(=O)c1cc(C(=O)c2cc(F)ccc2O)cn2c(=O)c3c(C)c(C)sc3nc12,-5.43*,i,i,i,i,nt,nt,nt,nt,i,i,i,43.5%*,i,i
Cn1c(=O)c2c(nc(Br)n2Cc2nnc(N)s2)n(C)c1=O,i,i,i,i,i,nt,nt,nt,nt,nt,nt,nt,nt,nt,nt
CCCn1c(-c2ccc(F)cc2)n[nH]c1=S,i,i,i,i,i,nt,nt,nt,nt,nt,nt,nt,nt,nt,nt
CCn1c2ccc(F)cc2c2nnc(SCCN3CCCCC3)nc21,-5.77*,i,i,i,i,nt,nt,nt,nt,-78.0%*,i,36.0%*,80.5%*,i,i
CN1CCN(S(=O)(=O)c2ccc(Cl)c3ccccc23)CC1,i,i,i,i,i,nt,nt,nt,nt,nt,nt,nt,nt,nt,nt
Oc1ccc(Nc2nc(NCC3CCCO3)c3ccccc3n2)cc1 (centres undefined),-6.5*,i,i,i,i,nt,nt,nt,nt,i,i,-12.5%*,56.0%*,38.0%*,i
Cc1cccn2c(=O)c(/C=C(\C#N)C(=O)NC3CCS(=O)(=O)C3)c(N3CCC(C(N)=O)CC3)nc12 (centres undefined),i,i,i,i,i,nt,nt,nt,nt,nt,nt,nt,nt,nt,nt
Cc1[nH]n(-c2ccc(Br)cc2)c(=O)c1C=Nc1ccc(S(=O)(=O)Nc2nccs2)cc1,-5.79*,i,i,i,i,nt,nt,nt,nt,i,i,-39.0%*,39.5%*,i,i
CCOC(=O)c1nc(NCc2ccccc2)c2ccccc2n1,i,i,i,i,i,nt,nt,nt,nt,nt,nt,nt,nt,nt,nt
COc1ccccc1CC(=O)NC1CCCCCC1,i,i,i,i,i,nt,nt,nt,nt,nt,nt,nt,nt,nt,nt
O=c1c2c3c(sc2n2cnnc2n1-c1ccccc1)N(Cc1ccccc1)CCC3,-6.98*,i,i,i,i,i,-19.9%*,i,-271.0%*,nt,nt,nt,nt,i,i
C/C(N)=C(/C#N)C(=O)COC(=O)c1ccccc1Cc1ccccc1,-8.26*,i,i,i,i,i,-11.1%*,i,i,nt,nt,nt,nt,i,i
COc1cccc(S(=O)(=O)N2CCN(Cc3ccc4c(c3)OCO4)CC2)c1,i,i,i,i,i,nt,nt,nt,nt,nt,nt,nt,nt,nt,nt
CCCCCCn1cc(C(=O)O)c(=O)c2cc(F)c(N3CCN(C)CC3)cc21,-5.55*,i,i,i,i,nt,nt,nt,nt,-267.5%*,70.0%*,-52.0%*,51.5%*,44.0%*,i
Cc1ccc(S(=O)(=O)/C(C#N)=C/c2c(N3CCOCC3)nc3c(C)cccn3c2=O)cc1,-5.86*,i,i,i,i,nt,nt,nt,nt,i,i,-10.5%*,i,i,i
Cc1cc(Cl)c(OCCCNCc2ccccc2)c(Br)c1,i,i,i,12.1*,i,nt,nt,nt,nt,302.0%*,i,67.5%*,i,i,139.0%*
O=C(NCC(c1ccco1)N1CCCC1)c1ccc(Cl)cc1 (centres undefined),i,i,i,i,i,nt,nt,nt,nt,nt,nt,nt,nt,nt,nt
CCOC(=O)c1cc2[nH]c3ccccc3c2[n+](-c2ccc([N+](=O)[O-])cc2)c1N,i,i,i,i,i,nt,nt,nt,nt,nt,nt,nt,nt,nt,nt
Cc1ccc(-c2nnc(CSc3nc(C(C)C)nc4sc(C)c(C)c34)o2)cc1,-5.55*,i,i,i,i,nt,nt,nt,nt,i,i,i,i,i,i
O=C(N/N=C/c1sc2ccccc2c1O)c1cccc2ccccc12,i,i,45*,22.4*,i,nt,nt,nt,nt,834.0%*,+,121.0%*,42.0%*,nt,251.0%*
COc1ccccc1NC(=O)C1CCN(S(=O)(=O)c2ccc3c(c2)NC(=O)CO3)CC1,i,i,i,i,i,nt,nt,nt,nt,nt,nt,nt,nt,nt,nt
